# Source: the M2OR odorant receptor database
# Key:
# Conditions in all cases: stereoisomer not certain
# OR2M3 (Homo sapiens) = molecular target: T1, OR2M3 (Homo sapiens) (UniProt Q8NG83)
# T1 sequence (whole entry): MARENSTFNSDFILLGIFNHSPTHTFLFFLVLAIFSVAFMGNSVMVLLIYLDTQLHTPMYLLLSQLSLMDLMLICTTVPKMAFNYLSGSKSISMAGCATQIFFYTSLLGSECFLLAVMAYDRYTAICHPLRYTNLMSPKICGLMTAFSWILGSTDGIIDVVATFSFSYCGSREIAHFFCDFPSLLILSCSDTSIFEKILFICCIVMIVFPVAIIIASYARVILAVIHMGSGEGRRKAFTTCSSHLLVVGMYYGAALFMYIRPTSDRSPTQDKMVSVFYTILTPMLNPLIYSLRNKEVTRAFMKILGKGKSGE
# How it was run: (§1)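 Each receptor–molecule pair is labelled responsive or non-responsive (inactive) according to whether the original authors judged the measured signal statistically different from baseline. The data were taken from the main text and supplementary material of published papers and checked for typos and inconsistencies. Assay methods differed by source, with transient luciferase assays in mammalian cell lines being common.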
# OR2M4 (Homo sapiens) = molecular target: T2, OR2M4 (Homo sapiens) (UniProt Q96R27)
# T2 sequence (whole entry): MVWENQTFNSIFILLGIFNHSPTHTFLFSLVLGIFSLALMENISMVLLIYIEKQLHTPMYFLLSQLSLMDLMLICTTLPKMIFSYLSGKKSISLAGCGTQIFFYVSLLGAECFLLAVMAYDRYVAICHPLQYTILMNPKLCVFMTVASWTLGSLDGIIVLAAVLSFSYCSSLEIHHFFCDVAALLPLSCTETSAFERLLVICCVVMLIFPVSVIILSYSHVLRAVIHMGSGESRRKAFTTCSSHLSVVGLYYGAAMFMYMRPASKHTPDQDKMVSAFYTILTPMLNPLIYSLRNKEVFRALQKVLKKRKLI
# How it was run: as §1
# OR2M5 (Homo sapiens) = OR2M5 (Homo sapiens) (UniProt A3KFT3)
# OR2M5 (Homo sapiens), sequence (A3KFT3 whole entry): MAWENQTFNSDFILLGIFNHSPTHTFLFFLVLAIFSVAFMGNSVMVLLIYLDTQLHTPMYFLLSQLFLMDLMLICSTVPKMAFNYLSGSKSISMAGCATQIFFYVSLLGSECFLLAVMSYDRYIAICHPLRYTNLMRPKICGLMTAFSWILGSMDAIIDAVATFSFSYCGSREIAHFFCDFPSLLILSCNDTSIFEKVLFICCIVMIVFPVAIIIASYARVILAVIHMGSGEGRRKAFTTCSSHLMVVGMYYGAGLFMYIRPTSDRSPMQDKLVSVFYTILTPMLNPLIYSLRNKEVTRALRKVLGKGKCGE
# How it was run: as §1
# OR2M5 D11G = test system: OR2M5 D11G
# OR2M5 D11G, sequence (as listed by the source, stated change not applied): as the sequence (A3KFT3 whole entry) above, with D11G counted along it
# How it was run: as §1
# OR2M7 (Homo sapiens) = molecular target: T3, OR2M7 (Homo sapiens) (UniProt Q8NG81)
# T3 sequence (whole entry): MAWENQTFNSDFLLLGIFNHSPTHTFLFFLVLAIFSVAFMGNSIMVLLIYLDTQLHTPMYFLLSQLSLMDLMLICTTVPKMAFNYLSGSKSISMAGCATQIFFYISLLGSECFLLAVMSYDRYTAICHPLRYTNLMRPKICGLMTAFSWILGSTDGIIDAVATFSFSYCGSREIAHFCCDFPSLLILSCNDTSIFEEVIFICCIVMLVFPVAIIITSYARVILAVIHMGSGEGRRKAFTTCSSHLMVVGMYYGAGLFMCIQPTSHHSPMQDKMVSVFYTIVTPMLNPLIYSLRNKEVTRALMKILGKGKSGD
# How it was run: as §1
# OR2S2 (Homo sapiens) = OR2S2 (Homo sapiens) (UniProt Q9NQN1)
# OR2S2 (Homo sapiens), sequence (Q9NQN1 whole entry): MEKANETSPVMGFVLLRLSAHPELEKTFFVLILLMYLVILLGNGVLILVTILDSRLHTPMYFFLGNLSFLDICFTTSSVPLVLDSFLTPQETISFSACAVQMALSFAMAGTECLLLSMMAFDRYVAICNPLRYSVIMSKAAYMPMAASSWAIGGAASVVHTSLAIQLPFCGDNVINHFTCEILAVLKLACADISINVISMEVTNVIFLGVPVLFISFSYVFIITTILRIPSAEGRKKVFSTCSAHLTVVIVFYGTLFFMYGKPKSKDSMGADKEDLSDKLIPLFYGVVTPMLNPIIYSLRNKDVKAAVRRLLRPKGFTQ
# How it was run: as §1
# OR2T1 (Homo sapiens) = OR2T1 (Homo sapiens) (UniProt O43869)
# OR2T1 (Homo sapiens), sequence (O43869 whole entry): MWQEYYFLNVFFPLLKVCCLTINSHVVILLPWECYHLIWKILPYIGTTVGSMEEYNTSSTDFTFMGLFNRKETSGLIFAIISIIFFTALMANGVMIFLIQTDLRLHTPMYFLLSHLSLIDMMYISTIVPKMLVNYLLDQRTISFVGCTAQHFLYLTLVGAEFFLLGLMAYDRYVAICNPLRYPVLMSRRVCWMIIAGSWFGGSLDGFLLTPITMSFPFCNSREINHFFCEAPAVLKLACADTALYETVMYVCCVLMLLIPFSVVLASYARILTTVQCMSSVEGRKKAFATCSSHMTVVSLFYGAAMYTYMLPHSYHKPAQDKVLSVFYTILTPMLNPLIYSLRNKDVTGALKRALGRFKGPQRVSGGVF
# How it was run: as §1
# OR2T10 (Homo sapiens) = molecular target: T4, OR2T10 (Homo sapiens) (UniProt Q8NGZ9)
# T4 sequence (whole entry): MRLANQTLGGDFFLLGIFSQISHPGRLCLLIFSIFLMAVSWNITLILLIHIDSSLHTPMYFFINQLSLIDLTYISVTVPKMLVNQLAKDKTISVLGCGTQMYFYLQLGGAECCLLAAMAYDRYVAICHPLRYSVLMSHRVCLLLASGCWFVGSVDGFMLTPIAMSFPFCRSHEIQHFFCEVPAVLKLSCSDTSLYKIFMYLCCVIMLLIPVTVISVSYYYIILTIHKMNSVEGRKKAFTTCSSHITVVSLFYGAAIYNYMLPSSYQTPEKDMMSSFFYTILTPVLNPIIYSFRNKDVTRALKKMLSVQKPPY
# How it was run: as §1
# OR2T11 (Homo sapiens) = OR2T11 (Homo sapiens) (UniProt Q8NH01)
# OR2T11 (Homo sapiens), sequence (Q8NH01 whole entry): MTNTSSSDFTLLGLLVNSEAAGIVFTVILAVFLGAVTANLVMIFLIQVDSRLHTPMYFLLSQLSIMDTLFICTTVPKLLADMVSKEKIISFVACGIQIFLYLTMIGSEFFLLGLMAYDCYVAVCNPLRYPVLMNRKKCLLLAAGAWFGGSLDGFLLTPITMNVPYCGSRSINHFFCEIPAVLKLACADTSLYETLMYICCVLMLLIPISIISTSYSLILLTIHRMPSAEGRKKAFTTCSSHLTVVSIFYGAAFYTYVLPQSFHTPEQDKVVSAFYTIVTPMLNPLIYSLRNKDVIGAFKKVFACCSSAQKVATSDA
# How it was run: as §1
# OR2T12 (Homo sapiens) = OR2T12 (Homo sapiens) (UniProt Q8NG77)
# OR2T12 (Homo sapiens), sequence (Q8NG77 whole entry): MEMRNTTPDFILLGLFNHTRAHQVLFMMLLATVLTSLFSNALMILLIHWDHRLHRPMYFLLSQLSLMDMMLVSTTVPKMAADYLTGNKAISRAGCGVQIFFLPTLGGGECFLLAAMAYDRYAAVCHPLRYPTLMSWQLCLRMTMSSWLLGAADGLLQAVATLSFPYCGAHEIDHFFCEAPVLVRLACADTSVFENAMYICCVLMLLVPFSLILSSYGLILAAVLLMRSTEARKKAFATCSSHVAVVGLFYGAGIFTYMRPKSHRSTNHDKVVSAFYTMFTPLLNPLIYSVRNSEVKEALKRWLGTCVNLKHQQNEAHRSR
# How it was run: as §1
# 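Note: active if original authors judged signal statistically different from baseline.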
compound,measurement,setting,value
C=CCOC(=O)Cc1ccccc1,odorant receptor agonist call,OR2M3 (Homo sapiens),inactive
same,odorant receptor agonist call,OR2M4 (Homo sapiens),inactive
same,odorant receptor agonist call,OR2M5 (Homo sapiens),inactive
same,odorant receptor agonist call,OR2M5 D11G,inactive
same,odorant receptor agonist call,OR2M7 (Homo sapiens),inactive
same,odorant receptor agonist call,OR2S2 (Homo sapiens),inactive
same,odorant receptor agonist call,OR2T1 (Homo sapiens),inactive
same,odorant receptor agonist call,OR2T10 (Homo sapiens),inactive
same,odorant receptor agonist call,OR2T11 (Homo sapiens),inactive
same,odorant receptor agonist call,OR2T12 (Homo sapiens),inactive
O=Cc1ccccc1,odorant receptor agonist call,OR2M4 (Homo sapiens),inactive
same,odorant receptor agonist call,OR2T10 (Homo sapiens),inactive
SCc1ccco1,odorant receptor agonist call,OR2M3 (Homo sapiens),inactive
COc1ccc(C=O)cc1,odorant receptor agonist call,OR2M3 (Homo sapiens),inactive
Cc1ccc(O)c(C)c1,odorant receptor agonist call,OR2M3 (Homo sapiens),inactive
C=CCc1ccccc1,odorant receptor agonist call,OR2M7 (Homo sapiens),inactive
C=CCSSCC=C,odorant receptor agonist call,OR2M3 (Homo sapiens),inactive
C=CCc1ccc(OC)cc1,odorant receptor agonist call,OR2M3 (Homo sapiens),inactive
same,odorant receptor agonist call,OR2T10 (Homo sapiens),inactive
CCC1CCC(=O)O1 (stereo not given),odorant receptor agonist call,OR2M7 (Homo sapiens),inactive
CSSC,odorant receptor agonist call,OR2M3 (Homo sapiens),inactive
O=C(O)Cc1ccccc1,odorant receptor agonist call,OR2M3 (Homo sapiens),inactive
O=c1cc(O)c2ccccc2o1,odorant receptor agonist call,OR2M7 (Homo sapiens),inactive
CCOC(=O)Cc1ccccc1,odorant receptor agonist call,OR2M3 (Homo sapiens),inactive
Cc1ccccc1O,odorant receptor agonist call,OR2M3 (Homo sapiens),inactive
O=CC=Cc1ccccc1,odorant receptor agonist call,OR2M4 (Homo sapiens),active
same,odorant receptor agonist call,OR2T10 (Homo sapiens),active
Cc1c([N+](=O)[O-])c(C)c([N+](=O)[O-])c(C(C)(C)C)c1[N+](=O)[O-],odorant receptor agonist call,OR2M3 (Homo sapiens),inactive
same,odorant receptor agonist call,OR2M5 (Homo sapiens),inactive
same,odorant receptor agonist call,OR2M7 (Homo sapiens),inactive
same,odorant receptor agonist call,OR2S2 (Homo sapiens),inactive
same,odorant receptor agonist call,OR2T1 (Homo sapiens),inactive
same,odorant receptor agonist call,OR2T10 (Homo sapiens),inactive
same,odorant receptor agonist call,OR2T11 (Homo sapiens),inactive
same,odorant receptor agonist call,OR2T12 (Homo sapiens),inactive
